≈ marks a conversion by molar mass, not a printed value. Each block holds one compound with its values, some of them ahead of it.
What was measured:
[1] = target: T1, Metabotropic glutamate receptor 5 (Homo sapiens, UniProt P41594); assay: Antagonist activity at human mGluR5 expressed in HEK293 cells assessed as inhibition of Ca2+ mobilization by FLIPR assay; format: functional, cell-based
[2] = target: T1, Metabotropic glutamate receptor 5; assay: Displacement of [3H]-ABP688 from human mGluR5 expressed in HEK293 cells after 60 mins by scintillation counting; format: cell-based
[3] = Partition co-efficient, log D at pH 7.4 of the compound by shake flask method; format: physicochemical; details: buffer
[4] = Kinetic solubility of the compound in potassium phosphate buffer after 4 hrs; format: physicochemical; details: read-out: Kinetic_solubility
Summary of the method: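 Kinetic solubility: compound from 10 mM DMSO stock diluted into 25 mM potassium phosphate buffer and shaken 4 h. Supernatant analyzed by UPLC with PDA detection at 254 nm.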

Liver microsomes [5] = assay: Intrinsic clearance in human liver microsomes; format: ADME, Microsome; set-up: unit not given here
[6] = target: T2, Metabotropic glutamate receptor 1 (Rattus norvegicus, UniProt P23385); assay: Agonist activity at rat mGluR1 expressed in HEK293 cells assessed as Ca2+ mobilization by FLIPR assay; format: functional, cell-based
T2 sequence (P23385 whole entry): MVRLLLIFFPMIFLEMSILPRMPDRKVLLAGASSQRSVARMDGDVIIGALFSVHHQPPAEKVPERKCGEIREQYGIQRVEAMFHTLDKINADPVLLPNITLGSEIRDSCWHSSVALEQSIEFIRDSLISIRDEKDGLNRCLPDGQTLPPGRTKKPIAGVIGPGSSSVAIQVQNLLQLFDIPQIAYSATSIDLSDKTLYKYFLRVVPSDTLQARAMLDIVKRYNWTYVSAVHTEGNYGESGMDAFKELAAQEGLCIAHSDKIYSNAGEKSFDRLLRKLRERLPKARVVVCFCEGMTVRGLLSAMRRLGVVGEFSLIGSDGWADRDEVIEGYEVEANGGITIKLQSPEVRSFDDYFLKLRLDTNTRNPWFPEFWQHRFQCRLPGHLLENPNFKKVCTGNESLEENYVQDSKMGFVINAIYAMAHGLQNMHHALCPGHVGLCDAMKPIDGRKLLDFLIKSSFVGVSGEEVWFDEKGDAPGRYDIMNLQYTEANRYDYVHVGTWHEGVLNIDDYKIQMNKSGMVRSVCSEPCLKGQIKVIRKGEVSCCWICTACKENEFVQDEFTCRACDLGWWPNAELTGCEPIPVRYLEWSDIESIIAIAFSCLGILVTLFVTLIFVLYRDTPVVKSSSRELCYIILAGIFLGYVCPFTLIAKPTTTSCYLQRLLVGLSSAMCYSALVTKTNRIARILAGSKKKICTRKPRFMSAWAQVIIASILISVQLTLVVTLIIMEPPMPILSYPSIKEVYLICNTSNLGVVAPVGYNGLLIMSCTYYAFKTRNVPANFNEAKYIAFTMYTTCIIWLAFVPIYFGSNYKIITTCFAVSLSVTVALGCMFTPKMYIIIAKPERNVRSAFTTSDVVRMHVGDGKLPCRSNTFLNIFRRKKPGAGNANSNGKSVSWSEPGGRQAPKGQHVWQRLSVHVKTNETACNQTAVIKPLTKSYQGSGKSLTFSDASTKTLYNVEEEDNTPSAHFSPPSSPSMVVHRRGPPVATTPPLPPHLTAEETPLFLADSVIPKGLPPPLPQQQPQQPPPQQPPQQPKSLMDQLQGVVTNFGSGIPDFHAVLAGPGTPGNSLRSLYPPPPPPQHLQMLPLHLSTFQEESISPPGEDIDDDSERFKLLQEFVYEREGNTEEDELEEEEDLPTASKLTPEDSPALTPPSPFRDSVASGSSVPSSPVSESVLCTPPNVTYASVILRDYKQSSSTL
Summary of the method: (§1)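 Rat mGluR1 stably in HEK293 cells (1.5% calf serum medium), seeded 24 h earlier, Fluo-4 loaded 1 h at 37 °C in HBSS/HEPES pH 7.4 with probenecid. Curves fitted with Hill equation.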

Liver microsomes [7] = assay: Intrinsic clearance in rat liver microsomes; format: ADME, Microsome
[8] = target: T2, Metabotropic glutamate receptor 1; assay: Antagonist activity at rat mGluR1 expressed in HEK293 cells assessed as inhibition of Ca2+ mobilization by FLIPR assay; format: functional, cell-based; summary of the method: as §1
[9] = Plasma protein binding in human; format: ADME, cell-free; details: read-out: PPB (converted)
[10] = Drug uptake in CD-1 mouse brain at 10 mg/kg, sc at 1 hr; format: ADME, organism-based; set-up: dose 10 mg/kg, route subcutaneous; details: read-out: Drug uptake
Summary of the method: (§2)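 CD-1 mice (n = 2), 10 mg/kg SC in 20% hydroxypropyl-β-cyclodextrin in water. Brain and plasma sampled at 1 h; averages reported. Quantification limits were 2 ng/g for brain and 2 ng/mL for plasma. Kupp is the ratio of unbound brain to unbound plasma concentration.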

[11] = Half life in Sprague-Dawley rat at 1 mg/kg, iv or 2 mg/kg, po; format: ADME, organism-based; details: in vivo
Summary of the method: (§3)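 Sprague-Dawley rats (n = 2) dosed in a cross-over design with a 24 h washout: 1 mg/kg IV and 2 mg/kg PO in 20% hydroxypropyl-β-cyclodextrin in water. Rat hepatic blood flow was taken as 20 mL/min.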

[12] = Volume of distribution at steady state in Sprague-Dawley rat at 1 mg/kg, iv or 2 mg/kg, po; format: ADME, organism-based; details: in vivo, read-out: Vdss; summary of the method: as §3
Rattus norvegicus [13] = assay: AUC ( 0 to infinity) in Sprague-Dawley rat at 2 mg/kg, po; format: ADME, organism-based, Plasma; set-up: dose 2 mg/kg, route oral, time infinity; details: in vivo
Summary of the method: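 Sprague-Dawley rats (n = 2), cross-over design with 24 h washout between routes; 2 mg/kg oral in 20% hydroxypropyl-β-cyclodextrin in water; plasma AUC0-inf derived from concentration–time profile.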

Plasma [14] = assay: Fraction unbound in rat plasma; format: ADME, cell-free
[15] = Fraction unbound in rat brain; format: ADME, tissue-based
Plasma [16] = assay: Fraction unbound in mouse plasma; format: ADME, cell-free
Rattus norvegicus [17] = assay: AUC ( 0 to infinity) in Sprague-Dawley rat at 1 mg/kg, iv; format: ADME, organism-based, Plasma; set-up: time infinity, dose 1 mg/kg, route intravenous; details: in vivo
Summary of the method: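 Sprague-Dawley rats (n = 2), cross-over design with 24 h washout between routes; 1 mg/kg iv in 20% hydroxypropyl-β-cyclodextrin in water; plasma AUC0-inf derived from concentration–time profile.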

Rattus norvegicus [18] = assay: Bioavailability in Sprague-Dawley rat at 1 mg/kg, iv or 2 mg/kg, po; format: ADME, organism-based; details: in vivo; summary of the method: as §3
[19] = Tmax in Sprague-Dawley rat at 1 mg/kg, iv or 2 mg/kg, po; format: ADME, organism-based; details: in vivo; summary of the method: as §3
[20] = Ratio of drug uptake in brain to plasma of CD-1 mouse at 10 mg/kg, sc at 1 hr; format: ADME, organism-based; set-up: dose 10 mg/kg, route subcutaneous; details: read-out: BPR; summary of the method: as §2
[21] = Ratio of fraction unbound in brain to plasma of CD-1 mouse brain at 10 mg/kg, sc at 1 hr; format: ADME, organism-based; set-up: dose 10 mg/kg, route subcutaneous; details: in vivo; summary of the method: as §2
[22] = Plasma clearance in Sprague-Dawley rat at 1 mg/kg, iv or 2 mg/kg, po; format: ADME, organism-based; summary of the method: as §3
[23] = Fraction unbound in mouse brain; format: ADME, tissue-based
[24] = Cmax in Sprague-Dawley rat at 1 mg/kg, iv or 2 mg/kg, po; format: ADME, organism-based; details: in vivo; summary of the method: as §3
Liver = assay: Intrinsic clearance in mouse liver microsomes; format: ADME, Microsome
Rattus norvegicus [25] = assay: Plasma clearance in Sprague-Dawley rat at 1 mg/kg, iv or 2 mg/kg, po relative to hepatic blood flow; format: ADME, organism-based; details: in vivo; summary of the method: as §3
[26] = Plasma concentration in CD-1 mouse at 10 mg/kg, sc at 1 hr; format: ADME, organism-based; set-up: dose 10 mg/kg, route subcutaneous; summary of the method: as §2

T1 sequence (P41594 whole entry): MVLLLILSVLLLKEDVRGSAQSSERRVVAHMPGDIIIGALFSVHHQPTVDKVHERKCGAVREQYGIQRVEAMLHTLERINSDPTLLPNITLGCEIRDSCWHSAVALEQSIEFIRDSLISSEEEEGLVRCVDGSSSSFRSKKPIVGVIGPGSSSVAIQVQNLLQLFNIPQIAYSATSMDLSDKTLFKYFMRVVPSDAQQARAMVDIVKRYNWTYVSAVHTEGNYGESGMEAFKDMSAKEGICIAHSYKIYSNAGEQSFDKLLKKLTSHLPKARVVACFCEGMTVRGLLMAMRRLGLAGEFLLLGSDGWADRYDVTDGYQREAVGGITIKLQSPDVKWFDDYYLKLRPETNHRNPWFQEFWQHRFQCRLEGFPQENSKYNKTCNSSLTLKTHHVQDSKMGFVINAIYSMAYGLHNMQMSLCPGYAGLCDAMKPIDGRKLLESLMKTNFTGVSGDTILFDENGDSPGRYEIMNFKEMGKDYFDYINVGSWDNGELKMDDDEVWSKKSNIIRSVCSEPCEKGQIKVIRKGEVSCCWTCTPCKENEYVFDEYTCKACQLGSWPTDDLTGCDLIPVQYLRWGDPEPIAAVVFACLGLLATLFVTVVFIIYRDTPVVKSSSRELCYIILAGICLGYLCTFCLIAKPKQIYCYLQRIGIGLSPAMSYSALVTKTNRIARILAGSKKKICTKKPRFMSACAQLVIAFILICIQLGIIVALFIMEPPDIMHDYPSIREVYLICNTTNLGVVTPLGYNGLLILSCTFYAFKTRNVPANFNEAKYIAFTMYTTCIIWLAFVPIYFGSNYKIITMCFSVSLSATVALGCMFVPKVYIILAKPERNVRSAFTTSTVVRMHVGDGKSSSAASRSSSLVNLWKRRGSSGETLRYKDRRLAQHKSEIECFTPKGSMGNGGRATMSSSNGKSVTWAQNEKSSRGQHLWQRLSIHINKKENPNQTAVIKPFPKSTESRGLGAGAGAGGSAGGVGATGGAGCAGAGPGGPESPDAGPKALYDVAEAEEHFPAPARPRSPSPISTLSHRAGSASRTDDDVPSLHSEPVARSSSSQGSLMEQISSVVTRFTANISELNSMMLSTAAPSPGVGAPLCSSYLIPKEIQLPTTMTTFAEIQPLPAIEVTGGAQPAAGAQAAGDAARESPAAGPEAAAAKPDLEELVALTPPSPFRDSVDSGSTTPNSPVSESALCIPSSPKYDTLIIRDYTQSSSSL

SMILES: Cc1cccc(C(=O)N[C@H]2CCC[C@@]3(CN=C(c4cccc(Cl)c4)O3)C2)n1 (relative stereo)
IC50 [1]: 1510 nM

SMILES: Cc1ccnc(C(=O)N[C@H]2CCC[C@H](NC(=O)c3cccc(Cl)c3)C2)c1 (relative stereo)
IC50 [1]: 3400 nM

SMILES: O=C(N[C@H]1CCC[C@H](NC(=O)C2CCCCC2)C1)c1cccc(Cl)c1 (relative stereo)
IC50 [1]: 857 nM

SMILES: O=C(N[C@H]1CCC[C@H](NC(=O)c2cccc(Cl)c2)C1)c1cccnc1 (relative stereo)
IC50 [1]: 612 nM

SMILES: Cc1cccc(C(=O)N[C@@H]2CCC[C@@]3(CN=C(c4cccc(Cl)c4)O3)C2)n1
IC50 [1]: 5230 nM

SMILES: COc1cccc(C(=O)N[C@H]2CCC[C@H](NC(=O)c3cccc(Cl)c3)C2)c1 (relative stereo)
IC50 [1]: 789 nM

SMILES: O=C(NC1CCCC2(CN=C(c3cccc(Cl)c3)O2)C1)c1ccccn1 (mixture of isomers)
Ki [2]: 30 nM
IC50 [1]: 647 nM

SMILES: CN(C)c1cccc(C(=O)N[C@H]2CCC[C@H](NC(=O)c3cccc(Cl)c3)C2)c1 (relative stereo)
IC50 [1]: > 10000 nM

SMILES: O=C(N[C@H]1CCC[C@H](NC(=O)c2cnccn2)C1)c1cccc(Cl)c1 (relative stereo)
IC50 [1]: 1370 nM

SMILES: N#Cc1cccc(C(=O)N[C@H]2CCC[C@H](NC(=O)c3ccccn3)C2)c1
IC50 [1]: > 10000 nM

SMILES: N#Cc1cccnc1C(=O)NC1CCCC(NC(=O)c2cccc(Cl)c2)C1 (mixture of isomers)
Ki [2]: 1250 nM
IC50 [1]: 671 nM

Now those with a lower IC50 [1], led by results:

Ki [2]: 3790 nM
IC50 [1]: 425 nM
SMILES: O=C(N[C@H]1CCC[C@H](NC(=O)c2ncccn2)C1)c1cccc(Cl)c1 (relative stereo)

Ki [2]: 1540 nM
IC50 [1]: 531 nM
SMILES: N#Cc1cccc(C(=O)NC2CCCC(NC(=O)c3ccccn3)C2)c1 (racemic)

Ki [2]: 582 nM
IC50 [1]: 290 nM
SMILES: Cc1cccc(C(=O)N[C@H]2CCC[C@H](NC(=O)c3cccc(Cl)c3)C2)n1 (racemic)

Ki [2]: 760 nM
IC50 [1]: 175 nM
SMILES: O=C(N[C@H]1CCC[C@H](NC(=O)c2ccccc2F)C1)c1cccc(Cl)c1 (relative stereo)

IC50 [1]: 593 nM
SMILES: O=C(N[C@H]1CCC[C@H](NC(=O)c2cccc(F)c2)C1)c1cccc(F)c1

Ki [2]: 211 nM
logD [3]: > 5
solubility kinetic at 4 h [4]: 5.4 µM (≈ 2.02 µg/mL)
Intrinsic clearance (Liver microsomes [5]): 0.8
EC50 [6]: > 10000 nM
IC50 [1]: 59 nM
Intrinsic clearance (Liver microsomes [7]): 9.4 mL/min
IC50 [8]: 2100 nM
fraction unbound [9]: 0.039
SMILES: O=C(N[C@@H]1CCC[C@@H](NC(=O)c2cccc(Cl)c2)C1)c1cccc(F)c1

IC50 [1]: 139 nM
SMILES: O=C(NC1CCCC(NC(=O)c2cccc(Cl)c2)C1)c1cccc(Cl)c1 (mixture of isomers)

IC50 [1]: 314 nM
SMILES: O=C(NC1CCCC(NC(=O)c2ccccn2)C1)c1cccc(Cl)c1 (racemic)

Ki [2]: 672 nM
IC50 [1]: 228 nM
SMILES: O=C(N[C@H]1CCC[C@H](NC(=O)c2cccc(Cl)c2)C1)c1ccccc1 (relative stereo)

IC50 [1]: 473 nM
SMILES: CN(C)c1ccc(C(=O)N[C@H]2CCC[C@H](NC(=O)c3cccc(Cl)c3)C2)cc1

concentration at 1 h [10]: 170 nM
half-life [11]: 0.6 h
Ki [2]: 205 nM
logD [3]: 3.2
solubility kinetic at 4 h [4]: 240 µM (≈ 85.9 µg/mL)
Vd [12]: 3.4 L/kg
Intrinsic clearance (Liver microsomes [5]): 1.1
EC50 [6]: > 10000 nM
AUC (Rattus norvegicus [13]): 530 ng·h/mL
IC50 [1]: 62 nM
Cp(f) (Plasma [14]): 14%
fraction unbound [15]: 0.13
Intrinsic clearance (Liver microsomes [7]): 41 mL/min
Cp(f) (Plasma [16]): 11%
AUC (Rattus norvegicus [17]): 260 ng·h/mL
bioavailability (Rattus norvegicus [18]): 80%
Tmax [19]: 2 h
IC50 [8]: > 10000 nM
Kp at 1 h [20]: 0.34
Ratio [21]: 0.67
fraction unbound [9]: 0.065
clearance [22]: 68.3 mL/min/kg
fraction unbound [23]: 0.22
Cmax [24]: 220 ng/mL
Intrinsic clearance (Liver): 9 mL/min
CL (Rattus norvegicus [25]): 85%
concentration at 1 h [26]: 500 nM
SMILES: O=C(N[C@@H]1CCC[C@@H](NC(=O)c2ccccn2)C1)c1cccc(Cl)c1

IC50 [1]: 72 nM
SMILES: Cc1cccc(C(=O)N[C@@H]2CCC[C@@]3(CN=C(c4cccc(Cl)c4)O3)C2)n1 (relative stereo)

— ChEMBL document CHEMBL2331336, “Discovery and structure-activity relationship of 1,3-cyclohexyl amide derivatives as novel mGluR5 negative allosteric modulators” (Bioorg Med Chem Lett, 2013)
